# From ChEMBL document CHEMBL1153543, “Discovery of novel protease activated receptors 1 antagonists with potent antithrombotic activity in vivo” (J Med Chem, 2009)
# How the values were obtained:
# [1] = test system: Rattus norvegicus; test: Increase in occlusion time of arteriovenous shunt in Crl: OFA Sprague-Dawley rat at 1.25 mg/kg, iv; type: functional
# Procedure, shortened: (§1)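 Anesthetized rats; extracorporeal shunt from left carotid artery to right jugular vein, silk thread in the central portion as thrombogenic substrate. A thermal microprobe on the central shunt section gives time to occlusion, seen as a sharp temperature drop. Compound given iv at 1.25 mg/kg or orally at 40 mg/kg. Result expressed as % increase in occlusion time.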
# [2] = test system: CHO; test: Inhibition of SFLLR-NH2-induced calcium release in CHO cells at 10 uM treated prior to SFLLR-NH2 challenge […] by FLIPR assay; type: functional; conditions: Cricetulus griseus
# Procedure, shortened: (§2)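 FLIPR fluorescence assay in CHO cells. Calcium release is evoked by 1 μM SFLLR-NH₂, the PAR1-selective agonist peptide. Compound effect is given as % inhibition at 10 μM or, for competitive antagonists, as a calculated pA₂.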
# [3] = test system: Platelet; test: Inhibition of SFLLR-induced human platelet aggregation; type: functional
# [4] = test system: CHO; test: Inhibition of SFLLR-NH2-induced calcium release in CHO cells treated prior to SFLLR-NH2 challenge […] by FLIPR assay; type: functional, cell-based; conditions: Cricetulus griseus, read-out: pA2 (converted); procedure, shortened: as §2
# [5] = test system: Rattus norvegicus; test: Increase in occlusion time of arteriovenous shunt in Crl; OFA Sprague-Dawley rat at 40 mg/kg, po; type: functional; procedure, shortened: as §1
# [6] = Selectivity for PAR1 to PAR4
# [7] = molecular target: T1, Proteinase-activated receptor 1 (Homo sapiens) (UniProt P25116); test: Antagonist activity at PAR1 expressed in Cos7 cells assessed as SFLLR-mediated SRE-luciferase activity; type: functional, cell-based; conditions: COS-7
# T1 sequence (whole entry): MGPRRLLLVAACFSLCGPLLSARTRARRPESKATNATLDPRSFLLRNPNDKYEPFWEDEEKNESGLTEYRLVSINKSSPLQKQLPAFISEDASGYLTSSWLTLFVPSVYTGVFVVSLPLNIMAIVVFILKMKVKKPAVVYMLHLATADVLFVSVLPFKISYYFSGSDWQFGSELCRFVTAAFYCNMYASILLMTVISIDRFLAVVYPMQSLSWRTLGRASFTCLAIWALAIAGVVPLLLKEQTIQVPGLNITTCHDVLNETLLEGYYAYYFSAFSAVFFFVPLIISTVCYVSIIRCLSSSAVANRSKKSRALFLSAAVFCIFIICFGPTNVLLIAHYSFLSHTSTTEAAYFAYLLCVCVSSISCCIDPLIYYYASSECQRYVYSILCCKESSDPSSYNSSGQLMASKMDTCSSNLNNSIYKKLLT
# [8] = Oral bioavailability in rat; type: ADME, organism-based; conditions: in vivo
# Procedure, shortened: (§3)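 Rat pharmacokinetic parameters were determined on the hydrochloride salt of each compound.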
# [9] = Half life in rat plasma at 1 mg/kg, iv and 5 mg/kg, po; type: ADME, organism-based
# Procedure, shortened: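 Plasma half-life was measured in male rats dosed iv at 1 mg/kg and po at 5 mg/kg. The value is the mean over three rats.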
# [10] = Solubility in water; type: physicochemical
# Procedure, shortened: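 Aqueous solubility was determined on the hydrochloride salt and expressed in mg/mL.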
# [11] = Clearance in rat; type: ADME, organism-based; conditions: in vivo; procedure, shortened: as §3
# [12] = Selectivity for PAR1 to PAR2
# [13] = molecular target: Proteinase-activated receptor 2 (Homo sapiens) (UniProt P55085); test: Antagonist activity at PAR2 expressed in Cos7 cells assessed as SLIGRl-mediated SRE-luciferase activity; type: functional, cell-based; conditions: COS-7
# [14] = molecular target: T2, Proteinase-activated receptor 4 (Homo sapiens) (UniProt Q96RI0); test: Antagonist activity at PAR4 expressed in Cos7 cells assessed as AYPGKF-mediated SRE-luciferase activity; type: functional, cell-based; conditions: COS-7
# T2 sequence (whole entry): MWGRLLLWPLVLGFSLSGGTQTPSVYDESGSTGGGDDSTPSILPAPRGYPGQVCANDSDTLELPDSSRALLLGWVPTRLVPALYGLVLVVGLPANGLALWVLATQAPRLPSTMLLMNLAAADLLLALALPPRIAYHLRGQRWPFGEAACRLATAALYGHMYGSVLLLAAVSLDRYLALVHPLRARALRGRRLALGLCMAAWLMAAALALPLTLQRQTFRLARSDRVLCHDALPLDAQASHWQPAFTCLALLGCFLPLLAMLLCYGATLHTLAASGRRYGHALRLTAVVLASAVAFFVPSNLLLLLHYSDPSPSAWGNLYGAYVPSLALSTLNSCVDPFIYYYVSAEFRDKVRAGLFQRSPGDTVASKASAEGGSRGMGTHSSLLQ
# Chain of Proteinase-activated receptor 2 (Homo sapiens) (P55085 whole entry): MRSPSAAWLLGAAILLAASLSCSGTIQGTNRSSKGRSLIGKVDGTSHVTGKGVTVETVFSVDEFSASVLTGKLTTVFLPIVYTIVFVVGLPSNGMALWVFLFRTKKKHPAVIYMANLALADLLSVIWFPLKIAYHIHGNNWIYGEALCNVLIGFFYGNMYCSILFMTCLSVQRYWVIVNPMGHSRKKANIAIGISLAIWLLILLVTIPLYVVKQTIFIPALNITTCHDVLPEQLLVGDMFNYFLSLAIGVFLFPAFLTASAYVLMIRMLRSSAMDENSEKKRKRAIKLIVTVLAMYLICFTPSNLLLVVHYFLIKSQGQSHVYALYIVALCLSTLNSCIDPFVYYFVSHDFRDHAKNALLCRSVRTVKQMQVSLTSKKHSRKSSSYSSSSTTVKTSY
smiles,measurement,setting,value
N#Cc1ccccc1/C=C/C(=O)N1CCN(C(=O)C2CCCCCC2)CC1,Activity,[1],19%
same,inhibition at 10 µM,[2],92.6%
same,pKb,[3],5.17
same,Kb,[4],0.0871 µM
O=C(/C=C/c1c(F)cccc1F)N1CCN(Cc2ccc(F)c(F)c2)CC1,inhibition at 10 µM,[2],73.1%
O=C(/C=C/c1ccccc1[N+](=O)[O-])N1CCN(Cc2ccc(F)cc2)CC1,inhibition at 10 µM,[2],88.6%
Cc1cccc(CN2CCN(C(=O)/C=C/c3c(F)cccc3F)CC2)c1,inhibition at 10 µM,[2],86.2%
O=C(/C=C/c1ccccc1[N+](=O)[O-])N1CCN(Cc2ccncc2)CC1,inhibition at 10 µM,[2],0%
O=C(/C=C/c1ccccc1[N+](=O)[O-])N1CCN(S(=O)(=O)c2ccccc2F)CC1,inhibition at 10 µM,[2],0%
Cc1ccc(CN2CCN(C(=O)/C=C/c3c(F)cccc3F)CC2)cc1C,inhibition at 10 µM,[2],65.3%
O=C(/C=C/c1ccccc1[N+](=O)[O-])N1CCN(Cc2ccc(F)cc2)C(=O)C1,inhibition at 10 µM,[2],26.7%
N#Cc1ccccc1/C=C/C(=O)N1CCN(Cc2ccc(F)cc2)CC1,inhibition at 10 µM,[2],85.4%
N#Cc1ccc(N2CCN(C(=O)/C=C/c3ccccc3[N+](=O)[O-])CC2)cc1,inhibition at 10 µM,[2],18.8%
O=C(/C=C/C=C/c1ccccc1[N+](=O)[O-])N1CCN(Cc2ccc(F)cc2)CC1,inhibition at 10 µM,[2],59.4%
O=C(/C=C/C=C/c1ccccc1[N+](=O)[O-])N1CCN(C2CCCC2)CC1,Activity,[1],44%
same,inhibition at 10 µM,[2],91.7%
same,Activity,[5],7%
same,pKb,[3],5.5
same,Kb,[4],0.0692 µM
O=C(/C=C/C=C/c1ccccc1[N+](=O)[O-])N1CCN(c2ccccc2)CC1,Activity,[1],3%
same,inhibition at 10 µM,[2],100%
same,pKb,[3],5.65
same,Kb,[4],0.0589 µM
O=C(/C=C/c1ccccc1Cl)C1CCN(Cc2ccc(F)cc2)CC1,inhibition at 10 µM,[2],15.8%
O=C(/C=C/c1cccc(Cl)c1)N1CCN(Cc2ccc(F)cc2)CC1,inhibition at 10 µM,[2],0.7%
O=C(C#Cc1ccccc1[N+](=O)[O-])N1CCN(Cc2ccc(F)cc2)CC1,inhibition at 10 µM,[2],28.6%
O=C(/C=C/c1ccccc1[N+](=O)[O-])N1CCCN(Cc2ccc(F)cc2)CC1,inhibition at 10 µM,[2],38.2%
Nc1ccccc1/C=C/C(=O)N1CCN(Cc2ccc(F)cc2)CC1,inhibition at 10 µM,[2],7.4%
CCOc1cc2c(cc1C(=O)NC)C(=N)N(CC(=O)c1cc(C(C)(C)C)c(O)c(C(C)(C)C)c1)C2,Activity,[1],27%
same,Activity,[5],43%
same,pKb,[3],8.18
same,Kb,[4],0.141 µM
O=C(/C=C/c1ccccc1Cl)N1CCN(Cc2ccc(F)cc2)CC1,Activity,[1],28%
same,inhibition at 10 µM,[2],92.8%
same,Selectivity ratio,[6],5
same,pKb,[7],5.55
same,bioavailability,[8],43%
same,Activity,[5],59%
same,half-life,[9],2.17 h
same,solubility,[10],1700 µg/mL
same,pKb,[3],5.52
same,Kb,[4],0.214 µM
same,clearance,[11],40 mL/min/kg
same,Selectivity ratio,[12],15
same,pKb,[13],4.45
same,pKb,[14],4.91
O=C(/C=C/c1c(F)cccc1F)N1CCN(C(=O)C2CCCCCC2)CC1,Activity,[1],14%
same,inhibition at 10 µM,[2],98.9%
same,Activity,[5],0%
same,Kb,[4],0.214 µM
O=C(CCc1ccccc1[N+](=O)[O-])N1CCN(Cc2ccc(F)cc2)CC1,inhibition at 10 µM,[2],45.3%
O=C(/C=C/c1ccccc1[N+](=O)[O-])N1CCN(C(=O)C2CCCCCC2)CC1,inhibition at 10 µM,[2],99.9%
O=C(/C=C/c1ccccc1[N+](=O)[O-])N1CCN(CC2CCCCC2)CC1,Activity,[1],29%
same,inhibition at 10 µM,[2],91.5%
same,pKb,[3],5.31
same,Kb,[4],0.49 µM
N#Cc1ccccc1/C=C/C=C/C(=O)N1CCN(c2ccccn2)CC1,Activity,[1],58%
same,inhibition at 10 µM,[2],98.7%
same,Selectivity ratio,[6],5
same,pKb,[7],5.6
same,bioavailability,[8],42%
same,Activity,[5],54%
same,half-life,[9],2.78 h
same,solubility,[10],2500 µg/mL
same,pKb,[3],5.3
same,Kb,[4],0.324 µM
same,clearance,[11],6 mL/min/kg
same,Selectivity ratio,[12],15
same,pKb,[13],4.39
same,pKb,[14],4.93
O=C(/C=C/c1ccccc1[N+](=O)[O-])N1CCN(c2cccc(Cl)c2)CC1,inhibition at 10 µM,[2],97.1%
Cc1cccc(CN2CCN(C(=O)/C=C/c3ccccc3[N+](=O)[O-])CC2)c1,inhibition at 10 µM,[2],72.4%
O=C(/C=C/C=C/c1ccccc1Cl)N1CCCN(Cc2ccc(F)cc2)CC1,inhibition at 10 µM,[2],37.8%
O=C(/C=C/c1ccccc1[N+](=O)[O-])N1CCN(C(=O)NC2CCCCC2)CC1,inhibition at 10 µM,[2],39.2%
O=C(/C=C/c1ccccc1Br)N1CCN(Cc2ccc(F)cc2)CC1,inhibition at 10 µM,[2],93.1%
O=C(/C=C/c1ccccc1[N+](=O)[O-])N1CCC(NCc2ccc(F)cc2)CC1,inhibition at 10 µM,[2],0%
